Results from ChEMBL document CHEMBL4038284, “Synthesis of novel quinoline-based 4,5-dihydro-1H-pyrazoles as potential anticancer, antifungal, antibacterial and antiprotozoal agents” (Eur J Med Chem, 2017).
Converted amounts (≈) assume the structure as drawn. The source made the active and inactive calls. The calls are words filed in the database; no cut-off is given here.

Assays:
Klebsiella pneumoniae = experiment: Antibacterial activity against ESBL positive Klebsiella pneumoniae ATCC 700603 after 24 hrs by resazurin dye based microdilution assay; type: functional; conditions: Klebsiella pneumoniae, 700603, 24 h
Summary of the method: (§1)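 MIC taken as the lowest concentration giving visible inhibition and/or by resazurin (1 mg/mL). Gentamicin was the control. Run in duplicate, repeated at least three times.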

Leishmania panamensis = experiment: Antileshmanial activity against EpiR/GFP fused Leishmania panamensis MHOM/CO/87/UA140 intracellular amastigotes infected in human […] cells after 72 hrs by flow cytometric method; type: functional, cell-based; conditions: MHOM/CO/87/UA140, 72 h
Summary of the method: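 PMA-treated U-937 cells (3 × 10^5 cells/mL) infected with stationary-phase GFP L. panamensis promastigotes (15:1), 3 h at 34 °C, then washed. After 24 h, compounds added at 50, 12.5, 3.125 and 0.78 µg/mL for 72 h at 37 °C. EC50 by Probit; triplicate, two experiments.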

CCRF-CEM = experiment: Growth inhibition of human CCRF-CEM cells at 10 uM incubated for 48 hrs by sulforhodamine B assay; type: functional, cell-based
Summary of the method: (§2)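 NCI 60-cell-line screen at a single 10 µM dose. Cells in RPMI-1640 with 5% FBS and 2 mM L-glutamine, pre-incubated 24 h, then treated for 48 h at 37 °C. TCA fixation, sulforhodamine B staining, absorbance at 515 nm. Percentage growth calculated against time-zero and untreated controls.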

HL-60(TB) = experiment: Growth inhibition of human HL-60(TB) cells at 10 uM incubated for 48 hrs by sulforhodamine B assay; type: functional, cell-based
Summary of the method: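 NCI 60-line single-dose screen at 10 μM, 48 h. Cells in RPMI-1640 with 5% FBS and 2 mM L-glutamine at 37 °C, 5% CO2. Growth measured by TCA fixation and SRB staining (515 nm), relative to time-zero and untreated control wells.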

K562 = experiment: Growth inhibition of human K562 cells at 10 uM incubated for 48 hrs by sulforhodamine B assay; type: functional, cell-based
Summary of the method: (§3)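 NCI 60-line panel, single 10 μM dose. Cells were grown in RPMI-1640 with 5% FBS and 2 mM L-glutamine and pre-incubated 24 h before compound addition (DMSO stock). Exposure was 48 h at 37 °C, 5% CO2. Cells were fixed with cold TCA (10% final), stained with 0.4% SRB, bound dye dissolved in 10 mM Tris base, A515 read. Growth was taken relative to time-zero and untreated control plates.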

SR = experiment: Growth inhibition of human SR cells at 10 uM incubated for 48 hrs by sulforhodamine B assay; type: functional, cell-based
Summary of the method: (§4)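 NCI-60 single-dose screen at 10 µM for 48 h. Cells were grown in RPMI-1640 with 5% FBS and 2 mM L-glutamine and preincubated 24 h before compound. Time-zero plates were TCA-fixed at compound addition. After exposure, cells were TCA-fixed, stained with SRB and read at 515 nm. Percentage growth was calculated against time-zero and untreated-control absorbances.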

NCI-H226 = experiment: Growth inhibition of human NCI-H226 cells at 10 uM incubated for 48 hrs by sulforhodamine B assay; type: functional, cell-based; summary of the method: as §3
COLO 205 = experiment: Growth inhibition of human COLO205 cells at 10 uM incubated for 48 hrs by sulforhodamine B assay; type: functional, cell-based; summary of the method: as §2
HCC 2998 = experiment: Growth inhibition of human HCC2998 cells at 10 uM incubated for 48 hrs by sulforhodamine B assay; type: functional, cell-based; summary of the method: as §2
SW-620 = experiment: Growth inhibition of human SW620 cells at 10 uM incubated for 48 hrs by sulforhodamine B assay; type: functional, cell-based; summary of the method: as §4
SF-539 = experiment: Growth inhibition of human SF539 cells at 10 uM incubated for 48 hrs by sulforhodamine B assay; type: functional, cell-based; summary of the method: as §3
Malme-3M = experiment: Growth inhibition of human MALME-3M cells at 10 uM incubated for 48 hrs by sulforhodamine B assay; type: functional, cell-based; summary of the method: as §3
M14 = experiment: Growth inhibition of human M14 cells at 10 uM incubated for 48 hrs by sulforhodamine B assay; type: functional, cell-based; summary of the method: as §3
MDA-MB-435 = experiment: Growth inhibition of human MDA-MB-435 cells at 10 uM incubated for 48 hrs by sulforhodamine B assay; type: functional, cell-based; summary of the method: as §3
UACC-257 = experiment: Growth inhibition of human UACC257 cells at 10 uM incubated for 48 hrs by sulforhodamine B assay; type: functional, cell-based; summary of the method: as §4
UACC-62 = experiment: Growth inhibition of human UACC62 cells at 10 uM incubated for 48 hrs by sulforhodamine B assay; type: functional, cell-based; summary of the method: as §4
OVCAR-3 = experiment: Growth inhibition of human OVCAR3 cells at 10 uM incubated for 48 hrs by sulforhodamine B assay; type: functional, cell-based; summary of the method: as §3
OVCAR-4 = experiment: Growth inhibition of human OVCAR4 cells at 10 uM incubated for 48 hrs by sulforhodamine B assay; type: functional, cell-based; summary of the method: as §3
OVCAR-5 = experiment: Growth inhibition of human OVCAR5 cells at 10 uM incubated for 48 hrs by sulforhodamine B assay; type: functional, cell-based; summary of the method: as §3
UO-31 = experiment: Growth inhibition of human UO31 cells at 10 uM incubated for 48 hrs by sulforhodamine B assay; type: functional, cell-based; summary of the method: as §4
PC-3 = experiment: Growth inhibition of human PC3 cells at 10 uM incubated for 48 hrs by sulforhodamine B assay; type: functional, cell-based; summary of the method: as §3
MCF7 = experiment: Growth inhibition of human MCF7 cells at 10 uM incubated for 48 hrs by sulforhodamine B assay; type: functional, cell-based; summary of the method: as §3
Hs-578T = experiment: Growth inhibition of human Hs578T cells at 10 uM incubated for 48 hrs by sulforhodamine B assay; type: functional, cell-based; summary of the method: as §3
MDA-MB-468 = experiment: Growth inhibition of human MDA-MB-468 cells at 10 uM incubated for 48 hrs by sulforhodamine B assay; type: functional, cell-based; summary of the method: as §3
Candida albicans [1] = experiment: Growth inhibition of Candida albicans ATCC 10231 at 125 ug/ml incubated for 48 hrs under dark condition by broth microdilution method relative to control; type: functional; conditions: ATCC 10231, 48 h, read-out: GI
Summary of the method: (§5)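 CLSI M27-A3 broth microdilution in RPMI-1640, DMSO ≤1%. Inoculum 1-5 × 10^3 CFU/mL. Incubated 48 h at 30 °C, dark. % inhibition = 100 − (OD405 test − sterility control)/(OD405 growth control − sterility control), with growth and sterility control wells. Triplicate.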

Candida albicans [2] = experiment: Growth inhibition of Candida albicans ATCC 10231 at 62.5 ug/ml incubated for 48 hrs under dark condition by broth microdilution method relative to control; type: functional; conditions: ATCC 10231, 48 h, read-out: GI; summary of the method: as §5
Cryptococcus neoformans = experiment: Growth inhibition of Cryptococcus neoformans ATCC 32264 at 15.62 ug/ml incubated for 48 hrs under dark condition by broth microdilution method relative to control; type: functional; conditions: ATCC 32264, 48 h, read-out: GI; summary of the method: as §5
Staphylococcus aureus = experiment: Antibacterial activity against methicillin-sensitive Staphylococcus aureus ATCC 25923 after 24 hrs by resazurin dye based microdilution assay; type: functional; conditions: ATCC 25923, 24 h; summary of the method: as §1
Pseudomonas aeruginosa = experiment: Antibacterial activity against Pseudomonas aeruginosa ATCC 27853 after 24 hrs by resazurin dye based microdilution assay; type: functional; conditions: ATCC 27853, 24 h; summary of the method: as §1
Neisseria gonorrhoeae = experiment: Antibacterial activity against beta lactamase positive Neisseria gonorrhoeae ATCC 31426 by oxidase test; type: functional
Summary of the method: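 Agar dilution MIC on GC agar with 1% isovitalex containing increasing compound concentrations. Plates inoculated with about 1×10^4 CFU (5 µL). MIC is the lowest concentration that inhibited growth, with growth confirmed by oxidase test. Run in duplicate, repeated at least three times.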

| Compound | MIC (Klebsiella pneumoniae) [µg/mL] | EC50 (Leishmania panamensis) [µg/mL] | growth inhibition (GI) (CCRF-CEM) | growth inhibition (GI) (HL-60(TB)) | growth inhibition (GI) (K562) | growth inhibition (GI) (SR) | growth inhibition (GI) (NCI-H226) | growth inhibition (GI) (COLO 205) | growth inhibition (GI) (HCC 2998) | growth inhibition (GI) (SW-620) | growth inhibition (GI) (SF-539) | growth inhibition (GI) (Malme-3M) | growth inhibition (GI) (M14) | growth inhibition (GI) (MDA-MB-435) | inhibition of growth at 125 µg/mL (Candida albicans [1]) [%] | inhibition of growth at 62.5 µg/mL (Candida albicans [2]) [%] | inhibition of growth at 15.62 µg/mL (Cryptococcus neoformans) [%] | MIC (Staphylococcus aureus) [µg/mL] | MIC (Pseudomonas aeruginosa) [µg/mL] | MIC (Neisseria gonorrhoeae) [µg/mL] | further results |
| --- | --- | --- | --- | --- | --- | --- | --- | --- | --- | --- | --- | --- | --- | --- | --- | --- | --- | --- | --- | --- | --- |
| COc1ccc(C2=NN(C=O)C(c3cccc(Nc4ccnc5cc(Cl)ccc45)c3)C2)cc1 (stereo not drawn) | > 1000 | 33.1 (≈ 72.5 µM) | Active | Active | Active | Active | Active | Active | Active | Active | Active | Active | Active | Active | 28 | 20.1 | 23.6 | > 1000 | > 1000 | > 1000 | growth inhibition (GI) (UACC-257): Active; growth inhibition (GI) (UACC-62): Active; growth inhibition (GI) (OVCAR-3): Active; growth inhibition (GI) (OVCAR-4): Active; growth inhibition (GI) (OVCAR-5): Active; growth inhibition (GI) (UO-31): Active; growth inhibition (GI) (PC-3): Active; growth inhibition (GI) (MCF7): Active; growth inhibition (GI) (Hs-578T): Active; growth inhibition (GI) (MDA-MB-468): Active |
| COc1ccc(C2=NN(c3ccccc3)C(c3cccc(Nc4ccnc5cc(Cl)ccc45)c3)C2)cc1 (stereo not drawn) | > 1000 | 6.93 (≈ 13.7 µM) | inactive | inactive | inactive | inactive | inactive | inactive | inactive | inactive | inactive | inactive | inactive | inactive | 19.8 | 17.3 | 6.02 | > 1000 | > 1000 | > 1000 | growth inhibition (GI) (UACC-257): inactive; growth inhibition (GI) (UACC-62): inactive; growth inhibition (GI) (OVCAR-3): inactive; growth inhibition (GI) (OVCAR-4): inactive; growth inhibition (GI) (OVCAR-5): inactive; growth inhibition (GI) (UO-31): inactive; growth inhibition (GI) (PC-3): inactive; growth inhibition (GI) (MCF7): inactive; growth inhibition (GI) (Hs-578T): inactive; growth inhibition (GI) (MDA-MB-468): inactive |
| O=Cc1cccc(Nc2ccnc3cc(Cl)ccc23)c1 | > 1000 | 0.96 (≈ 3.4 µM) | – | – | – | – | – | – | – | – | – | – | – | – | 34.8 | 19.6 | 9.47 | 62.5 (≈ 221 µM) | > 1000 | 500 (≈ 1770 µM) | – |
